In the library only some 4% were active in any assay of this set; here they are far more common.
KCNK3 block – human KCNK3 channel inhibition, primary screen; CHO-KCNK3 thallium flux, FluxOR fluorescence; hits give low values; B-score at 10 µM; hit rate 0.84% among 340,000;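 active = B-score under library mean minus 4 SD, starting fluorescence ratio at most library mean plus 5 SD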;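 note: more negative B-score means stronger inhibition of thallium flux through KCNK3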
hERG protect – compounds protecting human hERG from proarrhythmic drug block; hit rate 0.51% among 310,000; CHO-hERG, FluxOR thallium flux, dofetilide IC70 present; activation (rescue from dofetilide block), less the hit threshold, % at 10 µM;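 active = activation above the mean of controls blocked by dofetilide plus 5 SD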;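 note: thallium influx through hERG after potassium depolarization seen as dye fluorescence rise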
KCNQ1 block – inhibitors of human KCNQ1 potassium channel; P51787; CHO-K1 KCNQ1, FluxOR thallium flux fluorescence; hits give high values; B-score at 10 µM; hit rate 1.3% among 310,000;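 active = compounds whose thallium flux B-score, printed positive for inhibition, exceeds three library SD while starting fluorescence stays within three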;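 note: channel opened by potassium depolarization with thallium stimulus after 20 min compound exposure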
Target sequence (P51787 whole entry, looked up): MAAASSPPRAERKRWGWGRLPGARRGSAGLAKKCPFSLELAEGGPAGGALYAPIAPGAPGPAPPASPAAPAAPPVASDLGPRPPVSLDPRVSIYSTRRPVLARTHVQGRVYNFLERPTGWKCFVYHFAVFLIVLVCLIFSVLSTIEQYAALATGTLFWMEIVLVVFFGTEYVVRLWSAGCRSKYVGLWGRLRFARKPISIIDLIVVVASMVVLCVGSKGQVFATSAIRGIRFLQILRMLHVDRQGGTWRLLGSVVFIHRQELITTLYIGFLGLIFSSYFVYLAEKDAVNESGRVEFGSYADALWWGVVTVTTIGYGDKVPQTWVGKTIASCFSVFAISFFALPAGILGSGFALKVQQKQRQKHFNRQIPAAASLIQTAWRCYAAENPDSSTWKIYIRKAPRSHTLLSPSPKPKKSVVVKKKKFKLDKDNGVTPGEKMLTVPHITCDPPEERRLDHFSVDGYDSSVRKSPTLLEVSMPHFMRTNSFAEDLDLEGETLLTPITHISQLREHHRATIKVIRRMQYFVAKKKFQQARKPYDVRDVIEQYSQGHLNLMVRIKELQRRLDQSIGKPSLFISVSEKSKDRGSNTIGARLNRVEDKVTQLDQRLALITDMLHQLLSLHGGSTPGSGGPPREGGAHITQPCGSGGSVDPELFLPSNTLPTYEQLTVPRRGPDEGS
PHOSPHO1 inh – inhibitors of human PHOSPHO1 phosphatase | recombinant PHOSPHO1, absorbance phosphatase assay | hit rate 1.1% among 290,000 | inhibition, % at 13.3 µM; in the data active = inhibition above about 60%
KCNQ1 pot – potentiates or activates the human KCNQ1 potassium channel; CHO-K1 KCNQ1, thallium flux FluxOR fluorescence; hits give high values; B-score at 10 µM; hit rate 0.35% among 310,000; AID 2648;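 active = fluorescence ratio B-score, a plate-corrected score, at least three library SD, with initial intensity B-score within 5 SD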
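Assay system: CHO-K1 cells stably expressing KCNQ1; Medium: assay buffer with matched DMSO; Also added: K+/Tl+ depolarizing stimulus; Dosing: single dose; Timing: dye 90 min, compound 20 min, room temperature; Measured by: kinetic FluxOR thallium fluorescence, 10-s 1-Hz baseline, 110-s post-stimulus read; Read-out: peak-minus-minimum fluorescence over initial fluorescence, negative-control normalized, B-scored.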
KCNK9 inh – human KCNK9 channel inhibition. hit rate 1.2% among 310,000. B-score at 10 µM. HEK293 KCNK9, FluxOR thallium flux fluorescence; hits give low values. AID 488922. Q9NPC2;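 active = ratio B-score over 3 SD below the library mean, with starting fluorescence within 5 SD of its mean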;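 note: negative B-score means less thallium flux so channel inhibition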
KCNK9 block conf – human KCNK9 inhibitor confirmation; shares compounds with KCNK9 inh; HEK293 KCNK9 cells, FluxOR thallium flux fluorescence; inhibition, % at 10 µM; hit rate 43% among 4,900;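 active = thallium signal inhibited by more than 5 SD of the compound-free buffer control wells, on both duplicate plates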
Kir21 sel – selectivity of KCNK9 modulators against mouse Kir2.1 | shares compounds with KCNK9 inh | Kir2.1 cells, FluxOR thallium flux fluorescence | inhibition, % at 10 µM | hit rate 4% among 4,900 | AID 492993;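 active = thallium signal drop more than 5 SD beyond the mean of the no-compound control wells, seen in both duplicate plates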;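 note: signal is fluorescence rise after thallium addition divided by baseline fluorescence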
HEK293 Tl ctr – second check of KCNK9 modulator effects in non-induced HEK293 cells | shares compounds with KCNK9 inh | FluxOR thallium flux | inhibition, % at 10 µM | hit rate 40% among 4,900 | AID 492997;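 active = thallium signal drop beyond 5 SD of the untreated control mean, on both duplicate plates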
Of the large screens only hits and unclear results are named; the others gave an inactive call (follow-up assays come after a bar, where shown).

COc1cc(OC)c(CN2CCC(Cc3ccccc3)CC2)cc1Br	none (no result: PHOSPHO1 inh) | KCNK9 block conf inactive | Kir21 sel inactive | HEK293 Tl ctr inactive
COc1ccccc1NC(=O)c1cc(C(=O)Nc2ccccc2OC)n(C)n1	none (no result: PHOSPHO1 inh)
CCOC(=O)/C(=N\Nc1ccc(Br)cc1)N1CC(C)OC(C)C1 (configuration not stated)	KCNK9 inh -18 | KCNK9 block conf 75% | Kir21 sel inactive | HEK293 Tl ctr 44%
Cc1ccc(-c2cccc(C(=O)NCc3ccccc3)n2)c2ccccc12	none | KCNK9 block conf inactive | Kir21 sel inactive | HEK293 Tl ctr inactive
CN(C)/C=c1\sc2c(C#N)cc(C(=O)c3ccc(Br)cc3)n2c1=O	KCNK9 inh -8.4 | KCNK9 block conf 36% | Kir21 sel 62% | HEK293 Tl ctr 78%
CCNC(=O)N1c2ccc(OC)cc2C(C)=CC1(C)C	none
CS(=O)(=O)N(CC(=O)NCCSc1ccc(Cl)cc1)c1ccc2c(c1)OCO2	none
COc1ccc(NC(C)=O)cc1C#N	none
COc1ccc(NC2CCCN(C(=O)C3(C)CCCCC3)C2)cc1 (configuration not stated)	none | KCNK9 block conf inactive | Kir21 sel inactive | HEK293 Tl ctr inactive
Cc1cc(C)c(C#N)c(SCC(=O)N(C)C2CCCCC2)n1	none
CSc1ccc(C(=O)C2CCCN(C(=O)c3ccsc3)C2)cc1 (configuration not stated)	none | KCNK9 block conf inactive | Kir21 sel inactive | HEK293 Tl ctr inactive
CC1=NN(C(=O)COc2ccccc2)C(O)(c2ccccc2)C1 (configuration not stated)	none
O=C(Nc1nnc(C2CC2)s1)c1cc(-c2ccccc2)nn1-c1ccccc1	KCNK9 inh -9.4 | KCNK9 block conf 30% | Kir21 sel inactive | HEK293 Tl ctr inactive
O=C(Nc1cc(Cl)ccc1Cl)N1CCN(C(=O)Nc2cc(Cl)ccc2Cl)CC1	none (no result: hERG protect, KCNQ1 block, PHOSPHO1 inh, KCNQ1 pot, KCNK9 inh)
C=CCn1c(-c2ccccc2[N+](=O)[O-])n[nH]c1=S	none
Cn1cc(CN2CCCCC2CO)c(-c2ccc(Oc3ccccc3)cc2)n1 (configuration not stated)	none
CCOC(=O)c1c(CC(C)C)csc1NC(=O)CCl	none
NC(=O)c1ccc(NC(=O)CSc2nnc(-c3cccnc3)n2Cc2ccco2)cc1	none
O=C(CSc1nc(-c2ccccc2)c(-c2ccccc2)o1)NC1CCS(=O)(=O)C1 (configuration not stated)	none
Cc1ccc(/C=N/NC(=O)c2ccccc2OCc2cccc(Br)c2)o1	KCNK9 inh -10 | KCNK9 block conf 30% | Kir21 sel inactive | HEK293 Tl ctr inactive
N#C/C(=C/c1ccc(N2CCCCCC2)o1)c1ccc(Cl)cc1	KCNQ1 block 7, KCNK9 inh -10 | KCNK9 block conf 60% | Kir21 sel inactive | HEK293 Tl ctr 78%
Cc1c(C(=O)Nc2ccc(Cl)cc2)c2ccccn2c1C(=O)c1ccc(F)cc1	none
Cc1ccc(/C=C2/SC(=S)N(C3CCCCC3)C2=O)o1	none | KCNK9 block conf inactive | Kir21 sel inactive | HEK293 Tl ctr inactive
CCOC(=O)C1CCCN(Cc2cc(=O)oc3cc(C)c(C)cc23)C1 (configuration not stated)	none | KCNK9 block conf inactive | Kir21 sel inactive | HEK293 Tl ctr inactive
CN(CCC#N)Cc1cc(=O)oc2ccc3ccccc3c12	none
C/C(CCC(C)C)=N\NS(=O)(=O)c1ccc(C)c([N+](=O)[O-])c1	KCNK9 inh -8.9 | KCNK9 block conf 64% | Kir21 sel inactive | HEK293 Tl ctr 41%
COc1ccc(/C=C2\SC(=S)N(NS(=O)(=O)c3ccccc3)C2=O)c(OC)c1	KCNQ1 pot 19 | KCNK9 block conf inactive | Kir21 sel inactive | HEK293 Tl ctr inactive
Cc1cc(Cl)ccc1C(=O)C1CCCN(C(=O)c2ccoc2)C1 (configuration not stated)	none | KCNK9 block conf inactive | Kir21 sel inactive | HEK293 Tl ctr inactive
COc1cc2c(cc1OC)CN(C(=O)c1ccc(OC)c(S(=O)(=O)N3CCCC3)c1)CC2	none (no result: hERG protect, KCNQ1 block, PHOSPHO1 inh, KCNQ1 pot, KCNK9 inh)
Cc1ccc(SCCC(=O)OC(C(=O)NC(N)=O)C(C)C)cc1 (configuration not stated)	none
CCc1ccccc1NC(=O)NC(C)c1ccc2c(c1)OCO2 (configuration not stated)	none
O=C(CNC(=O)c1ccco1)NCC(=O)OC(C(=O)c1ccccc1)c1ccc(Cl)cc1 (configuration not stated)	none
O=C1C2=C(Nc3ccccc3SC2c2ccco2)c2ccccc21 (configuration not stated)	KCNQ1 block 13, KCNK9 inh -18 | KCNK9 block conf 65% | Kir21 sel inactive | HEK293 Tl ctr 30%
CCOC(=O)/C(=C\Nc1ccc(OC(F)(F)F)cc1)Sc1ncc(C(F)(F)F)cc1Cl	none | KCNK9 block conf inactive | Kir21 sel inactive | HEK293 Tl ctr inactive
Cc1cc(-c2ccc(S(=O)(=O)N3CCN(C)CC3)s2)on1	none
Oc1cncc(Cc2ccccc2)c1	none
O=C(Nc1ccc2c(c1)OCO2)c1ccc(Br)c(S(=O)(=O)N2CCCC2)c1	KCNK9 inh -8.73 | KCNK9 block conf inactive | Kir21 sel inactive | HEK293 Tl ctr inactive
COc1ccc(OC)c(/C=C2\SC(=S)N(NS(=O)(=O)c3ccc(C)cc3)C2=O)c1	none | KCNK9 block conf inactive | Kir21 sel inactive | HEK293 Tl ctr inactive
c1csc(-c2nc(N3CCOCC3)c3ccccc3n2)c1	none
CCCCn1nc2cc(C(=O)NC3CCc4ccccc43)ccc2c1OCC (configuration not stated)	none
COc1ccccc1C1C2=C(N=c3s/c(=C/c4cccc(OCC(=O)O)c4)c(=O)n31)c1ccccc1CC2 (configuration not stated)	none (no result: hERG protect, KCNQ1 block, KCNQ1 pot, KCNK9 inh)
COc1cccc(CN(C)c2nc(-c3cccs3)nc3ccccc23)c1	KCNK9 inh -9.2 | KCNK9 block conf 54% | Kir21 sel inactive | HEK293 Tl ctr 41%
COc1ccc(-c2cn(-c3ccc(C)cc3)c(=O)n2CC(=O)Nc2ccc(OC)cc2OC)cc1	none | KCNK9 block conf inactive | Kir21 sel inactive | HEK293 Tl ctr inactive

Screens: PubChem BioAssay, several laboratories
